From ChEMBL document CHEMBL1275400, “Design, synthesis, and DNA-binding of N-alkyl(anilino)quinazoline derivatives” (J Med Chem, 2010) come the findings set out here.

Active and inactive are the calls of the source. The rule behind the calls is not given here. Bounds are passed on as bounds.

Assay [1] concerns Calf thymus DNA. Put plainly: Binding affinity to calf thymus DNA in BPE buffer assessed as change in melting temperature at drug/DNA base pair ratio 1. The conditions noted are these: Bos taurus. Type of assay: nucleic-acid assay. In outline: (§1)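 Melting curves are read at 260 nm in BPE buffer, pH 7.1 (6 mM Na2HPO4, 2 mM NaH2PO4, 1 mM EDTA), in Peltier-heated 10 mm quartz cuvettes. Temperature rises from 20 to 100 °C at 1 °C/min and is monitored with a platinum probe. Tm is taken as the midpoint of the hyperchromic transition.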

In assay [2] the test system is Nucleic Acid. Put plainly: Binding affinity to poly(dA-dT)2 in BPE buffer assessed as change in melting temperature at drug/DNA base pair ratio 1. It counts as nucleic-acid assay. The essentials:
as §1

Assay [3] has as its system Calf thymus DNA. The assay is described as follows: Binding affinity to calf thymus DNA in BPE buffer at drug/DNA base pair ratio up to 10 by UV spectroscopic analysis. Type of assay: nucleic-acid assay. The conditions noted are these: Bos taurus. The essentials:
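Absorption spectra are recorded in BPE buffer, pH 7.1, at a constant drug concentration of 20 μM. Aliquots of concentrated calf thymus DNA are added to cover a range of DNA-phosphate/drug ratios.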

The subject of assay [4] is Calf thymus DNA. Put plainly: Binding affinity to calf thymus DNA at drug/DNA base pair ratio up to 4 by circular dichroism analysis. As to conditions: Bos taurus. Type of assay: nucleic-acid assay. The essentials: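 CD spectra are recorded in 1 mM sodium cacodylate buffer, pH 7.0, in 10 mm quartz cuvettes, averaging four scans. A 50 μM drug solution is diluted stepwise with 5 mM DNA. Alternatively, the drug–DNA complex at high P/D is diluted with pure ligand solution to reach the desired drug/DNA ratio.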
In general terms: CD spectra are sensitive to the conformation of chiral molecules.

Assay [5] concerns Calf thymus DNA. Put plainly: Binding affinity to calf thymus DNA by fluorescence titration assay. It counts as nucleic-acid assay, Bos taurus. In outline: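 Intrinsic drug fluorescence is measured at room temperature with excitation at 360 nm and emission scanned over 380–520 nm. Drug is held at 10 μM with DNA at 0.01–1 mM, each sample prepared separately. The apparent KD is obtained by nonlinear least-squares fitting to KD = [ligand][DNA]/[ligand-DNA].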

Assay [6] concerns Nucleic Acid. The assay is described as follows: Binding affinity to DNA assessed as inhibition of cleavage of DNA substrate up to 100 uM by Dnase1 footprinting assay. It counts as nucleic-acid assay. In outline: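 DNase I is then added to a final concentration of about 0.01 unit/mL. Digestion runs 3 min and is stopped by freeze-drying. Protected sites are localized on the gel.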

The subject of assay [7] is Nucleic Acid. The assay is described as follows: Binding affinity to DNA assessed as inhibition of cleavage of DNA substrate by densitometric analysis. Type of assay: nucleic-acid assay.
Assay [8] addresses T1, DNA topoisomerase 1 (Homo sapiens) (UniProt P11387).
T1 sequence (whole entry): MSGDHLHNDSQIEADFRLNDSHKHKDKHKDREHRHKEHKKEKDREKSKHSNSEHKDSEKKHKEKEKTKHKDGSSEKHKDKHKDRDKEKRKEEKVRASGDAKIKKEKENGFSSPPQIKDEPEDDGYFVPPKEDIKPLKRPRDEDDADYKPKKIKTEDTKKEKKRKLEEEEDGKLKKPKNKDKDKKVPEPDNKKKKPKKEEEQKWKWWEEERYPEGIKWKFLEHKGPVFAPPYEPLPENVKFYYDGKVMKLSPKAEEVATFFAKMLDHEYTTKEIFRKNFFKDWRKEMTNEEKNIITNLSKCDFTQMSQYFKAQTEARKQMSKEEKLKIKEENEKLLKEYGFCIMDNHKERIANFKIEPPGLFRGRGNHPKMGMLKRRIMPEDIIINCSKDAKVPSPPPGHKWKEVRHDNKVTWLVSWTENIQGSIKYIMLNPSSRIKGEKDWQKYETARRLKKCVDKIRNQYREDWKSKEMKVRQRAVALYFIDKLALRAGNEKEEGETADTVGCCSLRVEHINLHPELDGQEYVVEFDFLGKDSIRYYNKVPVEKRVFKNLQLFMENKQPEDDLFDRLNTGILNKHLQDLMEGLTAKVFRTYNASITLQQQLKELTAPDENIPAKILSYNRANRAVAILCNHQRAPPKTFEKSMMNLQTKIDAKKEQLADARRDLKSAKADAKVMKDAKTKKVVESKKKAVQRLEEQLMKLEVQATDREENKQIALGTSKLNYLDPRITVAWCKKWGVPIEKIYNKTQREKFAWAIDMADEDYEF
Put plainly: Inhibition of human recombinant topoisomerase 1-mediated supercoiled pUC19 DNA relaxation up to 100 uM […] by agarose gel electrophoresis analysis. The conditions noted are these: in the assay text read “45 mins” for “2 hrs”. In outline:
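Supercoiled pUC19 (130 ng) is incubated with 4 units of recombinant human topoisomerase I for 45 min at 37 °C. The relaxation buffer is 50 mM Tris pH 7.8, 50 mM KCl, 10 mM MgCl2, 1 mM DTT and 1 mM EDTA, with graded drug. Reactions are stopped with 0.25% SDS and 250 μg/mL proteinase K. Samples are run on 1% agarose for 2 h at 120 V and stained with ethidium bromide.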

The test system of another assay is PC-3. Put plainly: Antiproliferative activity against human PC3 cells after 72 hrs by MTS assay. It counts as functional, cell-based. As to conditions: PC-3, 72 h.
For a further assay, the system named is HT-29. Put plainly: Antiproliferative activity against human HT-29 cells after 72 hrs by MTS assay. Type of assay: functional, cell-based. The conditions noted are these: HT-29, 72 h.
A further assay concerns MCF7. The assay is described as follows: Antiproliferative activity against human MCF7 cells after 72 hrs by MTS assay. As to conditions: MCF7, 72 h. Type of assay: functional, cell-based. For orientation: Formazan colour is commonly taken as a measure of viable cells.

As usually defined, the ΔTm is the change in melting temperature against a reference sample. For orientation: Kd means the equilibrium constant for the complex coming apart. Lower therefore signals tighter binding. The term IC50 denotes the concentration needed to halve the response being measured. The low end stands for higher potency, the high end for lower potency. Turning to `CCN(CC)CCN(c1ccc(C)c(Br)c1)c1ncnc2cc(OC)c(OC)cc12`, the ΔTm with Calf thymus DNA [1] is 14 °C; with Nucleic Acid [2] it was 24.1 °C. Also, the outcome in the assay on Calf thymus DNA [3], in the assay on Calf thymus DNA [4], with Nucleic Acid [6] and in the assay with Nucleic Acid [7] was Active. The compound also gave a Kd in the assay on Calf thymus DNA [5] of 40.2 µM. Besides, the inhibition result in assay [8] is “inactive”. In addition, the IC50 in the assay on PC-3 is greater than 10 µM; in the assay on HT-29 it was 5.6 µM; in the assay with MCF7, 6.8 µM.

With `COc1cc2ncnc(N(C)c3ccc(C)c(Br)c3)c2cc1OC`, the thermal shift (ΔTm) worked out at 8.4 °C in the assay with Calf thymus DNA [1] and 15 °C in the assay with Nucleic Acid [2]. Besides, the outcome in the assay with Calf thymus DNA [3], in the assay with Calf thymus DNA [4], with Nucleic Acid [6] and with Nucleic Acid [7] was Active. Besides, in the assay with Calf thymus DNA [5], the equilibrium dissociation constant (Kd) worked out at 326 µM. Further, the inhibition entry in [8] is “inactive”. The IC50 in the assay on PC-3 is 9.5 µM; with HT-29, 6.3 µM; in the assay on MCF7, 9.9 µM.
